The source of these data is ChEMBL document CHEMBL3227938, “Quantitative structure-activity relationships for biguanides, carbamimidates, and bisbiguanides as inhibitors of Streptococcus mutans No. 6715” (J Med Chem, 1979).

The structures appear in SMILES notation.

Series [1] in a line: Octanol-phosphate buffer partition coefficient, log P of the compound at pH 11.5. The series is classed as physicochemical. The gist of the method:
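Compound partitioned between 0.05 M phosphate buffer (pH 11.5) and octanol, each pre-saturated with the other. Gentle shaking for 90 min at 25 ± 5 °C. Phase ratio and sample amount set so the buffer-layer absorbance fell between 0.2 and 0.9 (1-cm cell, buffer blank). Free-base P was corrected for degree of ionization using pKa.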

For series [2], the system named is Streptococcus mutans. The series is described as follows: Antimicrobial activity against Streptococcus mutans 6715 after 48 hrs by spectrophotometry. The series is classed as functional. The gist of the method:
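Trypticase soy broth with sucrose and the salt of the test agent dosed from ethanol, inoculated with a 24-h S. mutans 6715 culture. Incubated anaerobically at 37 °C. Growth measured spectrophotometrically at 48 h. Each dilution tested in sets of five tubes.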

Series [3] has as its system Streptococcus mutans. The series is described as follows: Antimicrobial activity against Streptococcus mutans 6715 after 24 hrs by spectrophotometry. The series is classed as functional. The gist of the method: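 Inoculated with a 24-h S. mutans 6715 culture and incubated anaerobically at 37 °C. Growth read spectrophotometrically. Dilution series run in sets of five tubes. MIC is the lowest drug level with readings above 60% T at 24 h. Repeat determinations agreed.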

Series [4] is described as follows: Dissociation constant, pKa of the compound in 3:1 water:ethanol at 1 x 10 '-3 M. Format: physicochemical. Summed up: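 pKa measured in duplicate by potentiometric titration in 3:1 water–ethanol at 10⁻³. pH recorded after each titrant addition, and pKa calculated by the Albert–Serjeant method.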

A word on the logD: it is lipophilicity at a set pH, counting ionised and neutral species. High values mean higher lipophilicity, low ones lower lipophilicity. The compound `CCCCCC/N=C(N)/N=C(\N)Nc1ccc(Cl)cc1` gave a logD in series [1] of 3.13. The “log(1/MIC)” value in the series with Streptococcus mutans [2] and in the series on Streptococcus mutans [3] was 5 each time.

What is called pKa is the pH at which an ionisable group is half protonated. Low values mean a group that gives up its proton readily, high ones a group that holds its proton tightly. In series [1], `CNC(=N)NC(=N)Nc1ccc(Cl)cc1` had a logD of 1.58. The “log(1/MIC)” value in the series on Streptococcus mutans [2] and in the series on Streptococcus mutans [3] was 3 in each case. The same compound had a pKa at 1000 µM in series [4] of 10.6.

`CCNC(=N)NC(=N)Nc1ccc(Cl)cc1` returned a log distribution coefficient (logD) in series [1] of 2.14. Besides, the “log(1/MIC)” value in the series on Streptococcus mutans [2] was determined as 3; in the series with Streptococcus mutans [3] it was 3.04. In series [4], this compound gave a pKa at 1000 µM of 10.8.

As for `CCCNC(=N)NC(=N)Nc1ccc(Cl)cc1`, the logD in series [1] worked out at 2.63. Besides, the “log(1/MIC)” value in the series with Streptococcus mutans [2] was found to be 3; with Streptococcus mutans [3], 3.04. In addition, the pKa at 1000 µM in series [4] worked out at 10.8.

`CCCCNC(=N)NC(=N)Nc1ccc(Cl)cc1` showed a logD in series [1] of 3.13. The “log(1/MIC)” value in the series on Streptococcus mutans [2] and in the series with Streptococcus mutans [3] was 4 each time. The pKa at 1000 µM in series [4] was determined as 10.8.

In turn, `CCCCC(CC)CNC(=N)NC(=N)Nc1ccc(Cl)cc1` (stereo not drawn) came in with a logD in series [1] of 4.93. Besides, the “log(1/MIC)” value in the series with Streptococcus mutans [2] and in the series on Streptococcus mutans [3] was 5.4 in each case.

`CCCCCCCCNC(=N)NC(=N)Nc1ccc(Cl)cc1` yielded a pH-dependent lipophilicity (logD) in series [1] of 5.13. Besides, the “log(1/MIC)” value in the series with Streptococcus mutans [2] and in the series with Streptococcus mutans [3] was 5.22 each time.

In series [1], `CCCCCCCCCCNC(=N)NC(=N)Nc1ccc(Cl)cc1` showed a logD of 6.13. In addition, the “log(1/MIC)” value was 5 in the series with Streptococcus mutans [2] and 5.1 in the series with Streptococcus mutans [3].

`CCCCCCCCCCCCNC(=N)NC(=N)Nc1ccc(Cl)cc1`: the log distribution coefficient (logD) in series [1] stood at 7.13. Besides, the “log(1/MIC)” value in the series on Streptococcus mutans [2] is reported as 4.7; in the series on Streptococcus mutans [3] it was 5.

As to `CCCCCCCCNC(=N)NC(=N)Nc1ccc(C)cc1`, the logD in series [1] amounted to 4.93. The “log(1/MIC)” value is recorded as 5.3 with Streptococcus mutans [2] and 5.4 in the series on Streptococcus mutans [3].

Regarding `CCCCC(CC)CNC(=N)NC(=N)Nc1ccc(C)cc1` (stereo not drawn), the log distribution coefficient (logD) in series [1] amounted to 4.73. Further, the “log(1/MIC)” value with Streptococcus mutans [2] and with Streptococcus mutans [3] was 5.22 in each case.

For the compound `CCCCCCCCNC(=N)NC(=N)Nc1ccccc1`, in series [1], the log distribution coefficient (logD) was found to be 4.43. Moreover, the entries for the “log(1/MIC)” value in the series on Streptococcus mutans [2] and with Streptococcus mutans [3] were 5.04 and 5.22, respectively.

In turn, `CCCCCCCCCCNC(=N)NC(=N)Nc1ccccc1` came in with a log distribution coefficient (logD) in series [1] of 5.43. Further, the “log(1/MIC)” value in the series on Streptococcus mutans [2] came to 5.15; in the series with Streptococcus mutans [3], 5.3.

As to `CCCCCCNC(=N)NC(=N)Nc1cccc(C(F)(F)F)c1`, the logD in series [1] stood at 4.31. For the same compound, the “log(1/MIC)” value was 4.96 with Streptococcus mutans [2] and 5 with Streptococcus mutans [3].

In series [1], `CCCCCCCCNC(=N)NC(=N)Nc1cccc(C(F)(F)F)c1` came in with a logD of 5.31. Also, the “log(1/MIC)” value in the series on Streptococcus mutans [2] and in the series with Streptococcus mutans [3] was 5.3 each time.

`CCCCCCCCNC(=N)NC(=N)Nc1ccc(OC)cc1` displayed a logD in series [1] of 4.41. Also, the “log(1/MIC)” value in the series with Streptococcus mutans [2] stood at 5; in the series with Streptococcus mutans [3], 5.22.

With `CCOC(=N)NC(=N)Nc1ccc(Cl)cc1`, the logD in series [1] amounted to 2.32. For the same compound, the “log(1/MIC)” value with Streptococcus mutans [2] and with Streptococcus mutans [3] was 3.7 in each case. Besides, the pKa at 1000 µM in series [4] stood at 9.36.

`CC(C)OC(=N)NC(=N)Nc1ccc(Cl)cc1`: the logD in series [1] is 2.64. Moreover, the “log(1/MIC)” value with Streptococcus mutans [2] and with Streptococcus mutans [3] was 3.3 each time. Further, the pKa at 1000 µM in series [4] was 9.35.

The compound `CCCCOC(=N)NC(=N)Nc1ccc(Cl)cc1` came in with a pH-dependent lipophilicity (logD) in series [1] of 3.32. Besides, the “log(1/MIC)” value was determined as 4 with Streptococcus mutans [2] and 4.15 in the series on Streptococcus mutans [3].

Compound `CCCCCCOC(=N)NC(=N)Nc1ccc(Cl)cc1` showed a logD in series [1] of 4.32. The “log(1/MIC)” value is given as 5 in the series with Streptococcus mutans [2] and 5.1 in the series with Streptococcus mutans [3].

For `CCCCCCCCOC(=N)NC(=N)Nc1ccc(Cl)cc1`, in series [1], the logD is 5.32. The “log(1/MIC)” value with Streptococcus mutans [2] stood at 5.3; with Streptococcus mutans [3], 5.52.

In series [1], `CCCCCCCCCCOC(=N)NC(=N)Nc1ccc(Cl)cc1` had a log distribution coefficient (logD) of 6.32. The “log(1/MIC)” value in the series with Streptococcus mutans [2] and in the series with Streptococcus mutans [3] was 5.05 in each case.

In the case of `N=C(NCCCCCCNC(=N)NC(=N)Nc1cccc(C(F)(F)F)c1)NC(=N)Nc1cccc(C(F)(F)F)c1`, in series [1], the logD is 5.12. In addition, the “log(1/MIC)” value was 5.22 in the series with Streptococcus mutans [2] and 5.52 with Streptococcus mutans [3].

`N=C(NCCCCCCNC(=N)NC(=N)NC1CCCCC1)NC(=N)NC1CCCCC1`: in series [1], the pH-dependent lipophilicity (logD) came out at 4.46. Besides, the “log(1/MIC)” value in the series on Streptococcus mutans [2] and with Streptococcus mutans [3] was 5.4 in each case.

On to `N=C(NCCCCCCNC(=N)NC(=N)NC12CC3CC(CC(C3)C1)C2)NC(=N)NC12CC3CC(CC(C3)C1)C2`, for which the logD in series [1] was 6.04. Also, the “log(1/MIC)” value with Streptococcus mutans [2] and in the series with Streptococcus mutans [3] was 5 throughout.

As for `CSc1ccc(NC(=N)NC(=N)NCCCCCCNC(=N)NC(=N)Nc2ccc(SC)cc2)cc1`, the log distribution coefficient (logD) in series [1] is 4.58. The “log(1/MIC)” value in the series on Streptococcus mutans [2] and in the series on Streptococcus mutans [3] was 5.4 in each case.

With `CCSc1ccc(NC(=N)NC(=N)NCCCCCCNC(=N)NC(=N)Nc2ccc(SCC)cc2)cc1`, the logD in series [1] came out at 5.58. Besides, the “log(1/MIC)” value with Streptococcus mutans [2] and in the series with Streptococcus mutans [3] was 5.7 throughout.

In series [1], `CCCCSc1ccc(NC(=N)NC(=N)NCCCCCCNC(=N)NC(=N)Nc2ccc(SCCCC)cc2)cc1` gave a logD of 7.58. In addition, the “log(1/MIC)” value in the series on Streptococcus mutans [2] is 5.52; with Streptococcus mutans [3], 5.7.

`CCCCCSc1ccc(NC(=N)NC(=N)NCCCCCCNC(=N)NC(=N)Nc2ccc(SCCCCC)cc2)cc1` returned a logD in series [1] of 8.58. In addition, the “log(1/MIC)” value was found to be 5.3 in the series on Streptococcus mutans [2] and 5.52 with Streptococcus mutans [3].

For `CCCS(=O)(=O)c1ccc(NC(=N)NC(=N)NCCCCCCNC(=N)NC(=N)Nc2ccc(S(=O)(=O)CCC)cc2)cc1`, the logD in series [1] turned out to be 2.1. Further, the “log(1/MIC)” value in the series with Streptococcus mutans [2] and in the series with Streptococcus mutans [3] was 3.7 in each case.

`CCCCS(=O)(=O)c1ccc(NC(=N)NC(=N)NCCCCCCNC(=N)NC(=N)Nc2ccc(S(=O)(=O)CCCC)cc2)cc1` yielded a logD in series [1] of 3.1. In addition, the “log(1/MIC)” value in the series on Streptococcus mutans [2] is reported as 4.52; with Streptococcus mutans [3], 4.7.

In series [1], `CCCCCS(=O)(=O)c1ccc(NC(=N)NC(=N)NCCCCCCNC(=N)NC(=N)Nc2ccc(S(=O)(=O)CCCCC)cc2)cc1` came in with a logD of 4.1. Further, the “log(1/MIC)” value in the series with Streptococcus mutans [2] was 5.4; with Streptococcus mutans [3] it was 5.52.

In series [1], `CCCCCCS(=O)(=O)c1ccc(NC(=N)NC(=N)NCCCCCCNC(=N)NC(=N)Nc2ccc(S(=O)(=O)CCCCCC)cc2)cc1` yielded a logD of 5.1. Further, the “log(1/MIC)” value in the series with Streptococcus mutans [2] and with Streptococcus mutans [3] was 5.4 each time.

`CCCSc1ccc(NC(=N)NC(=N)NCCCCCCNC(=N)NC(=N)Nc2ccc(SCCC)cc2)cc1` showed a pH-dependent lipophilicity (logD) in series [1] of 6.58. Moreover, the “log(1/MIC)” value in the series with Streptococcus mutans [2] amounted to 5.22; with Streptococcus mutans [3], 5.3.

`CCCCC(CC)CNC(=N)NC(=N)NCCCCCCNC(=N)NC(=N)NCC(CC)CCCC` (stereo not drawn) [ALEXIDINE] had a pH-dependent lipophilicity (logD) in series [1] of 7.04. In addition, the “log(1/MIC)” value in the series on Streptococcus mutans [2] is reported as 5.1; in the series on Streptococcus mutans [3], 5.15.

In turn, `N=C(NCCCCCCNC(=N)NC(=N)Nc1ccc(Cl)cc1)NC(=N)Nc1ccc(Cl)cc1` [CHLORHEXIDINE] had a logD in series [1] of 4.78. In addition, the “log(1/MIC)” value in the series with Streptococcus mutans [2] was determined as 5.22; with Streptococcus mutans [3] it was 5.3. In series [4], this compound came in with a pKa at 1000 µM of 10.8.

`CC(C)NC(=N)NC(=N)Nc1ccc(Cl)cc1` [PROGUANIL] displayed a logD in series [1] of 2.43. For the same compound, the “log(1/MIC)” value in the series with Streptococcus mutans [2] is 3; with Streptococcus mutans [3], 3.04.
